Values after ≈ are worked out from the molar mass of the structure shown.
Legend:
[1] = test system: S. aureus strain ATCC 29213; experiment: MIC, broth microdilution; assay type: cell-based, Staphylococcus aureus; conditions: S. aureus 29213; Table 1
How it was run: (§1)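 Broth microdilution per CLSI guidelines. MIC is the lowest concentration preventing visible bacterial growth. MIC is reported in μg/mL, with S. aureus values also converted to μM.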

[2] = test system: E. coli strain ATCC 25922; experiment: MIC, broth microdilution; assay type: cell-based; conditions: Escherichia coli, ATCC25922, read-out: MIC E. coli
How it was run: as §1

S. aureus ATCC 29247 = experiment: MIC, clinical isolate strain 1; assay type: cell-based; conditions: Staphylococcus aureus, ATCC29247, read-out: MIC strain 1
How it was run: as §1

S. aureus ATCC 43300 = experiment: MIC, clinical isolate strain 5; assay type: cell-based; conditions: Staphylococcus aureus, ATCC43300, read-out: MIC strain 5
How it was run: as §1

USA300 #417 = experiment: MIC, clinical isolate strain 6; assay type: cell-based; conditions: Staphylococcus aureus, USA300, read-out: MIC strain 6
How it was run: as §1

USA300 #757 = experiment: MIC, clinical isolate strain 7; assay type: cell-based; conditions: Staphylococcus aureus, USA300, read-out: MIC strain 7
How it was run: as §1

USA300 #1799 = experiment: MIC, clinical isolate strain 8; assay type: cell-based; conditions: Staphylococcus aureus, USA300, read-out: MIC strain 8
How it was run: as §1

USA300 #2690 = experiment: MIC, clinical isolate strain 9; assay type: cell-based; conditions: Staphylococcus aureus, USA300, read-out: MIC strain 9
How it was run: as §1

G. mellonella larvae = experiment: Toxicity in G. mellonella larvae; assay type: in vivo, Galleria mellonella; conditions: 50 and 100 mg/kg in 50% PEG in saline, injected, 48 h
How it was run: (§2)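 G. mellonella model: groups of 10 last-instar larvae weighing 200–300 mg, held at 37 °C. Test compound is dissolved in 50% PEG in saline (0 [vehicle], 50, 100 mg/kg) and injected into the last left proleg with a Hamilton syringe. Mortality is scored every 12 h for 48 h. Survival is analysed by log rank and χ² test (1 degree of freedom), with three independent experiments.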

[3] = test system: G. mellonella larvae infected with MRSA ATCC 43300; experiment: Antimicrobial efficacy in G. mellonella model of infection; assay type: in vivo, Galleria mellonella; conditions: 2.5 × 10^6 CFU/larva MRSA ATCC 43300
How it was run: as §2

S. aureus FtsZ [4] = biological target: T1, S. aureus FtsZ (Staphylococcus aureus, UniProt P0A031); experiment: STD NMR study; assay type: binding
T1 sequence (P0A031 1-390): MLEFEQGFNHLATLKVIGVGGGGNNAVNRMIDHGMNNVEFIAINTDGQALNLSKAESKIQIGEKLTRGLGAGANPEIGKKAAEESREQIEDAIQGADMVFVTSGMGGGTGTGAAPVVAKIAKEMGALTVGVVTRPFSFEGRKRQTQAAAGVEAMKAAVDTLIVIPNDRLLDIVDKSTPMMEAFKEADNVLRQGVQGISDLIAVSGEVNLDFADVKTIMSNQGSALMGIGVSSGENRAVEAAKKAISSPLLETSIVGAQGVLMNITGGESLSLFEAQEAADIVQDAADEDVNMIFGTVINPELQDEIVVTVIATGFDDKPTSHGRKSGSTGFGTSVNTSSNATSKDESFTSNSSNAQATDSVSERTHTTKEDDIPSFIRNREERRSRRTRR
How it was run: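 Saturation transfer difference NMR with purified S. aureus FtsZ at 600 MHz and 298 K. For group epitope mapping, each proton's STD signal is integrated relative to the strongest STD signal, set to 100%.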

S. aureus FtsZ [5] = biological target: T1, S. aureus FtsZ; experiment: Light scattering assay of FtsZ polymerization; assay type: biochemical; conditions: 30 μM compound, vs 1% DMSO vehicle
S. aureus FtsZ [6] = biological target: T1, S. aureus FtsZ; experiment: GTPase hydrolysis activity assay; assay type: biochemical; conditions: read-out: inhibition of GTPase hydrolysis activity
B. subtilis 168 [7] = experiment: MIC, B. subtilis 168; assay type: cell-based; conditions: Bacillus subtilis, 168, read-out: MIC B. subtilis 168
B. subtilis 168 [8] = experiment: Bacterial morphology of B. subtilis 168; assay type: cell-based, Bacillus subtilis; conditions: sublethal concentration; DMSO-treated cells < 5 μm
[9] = test system: green fluorescent protein-tagged FtsZ in B. subtilis 168; experiment: Z-ring visualization of B. subtilis 168; assay type: cell-based, Bacillus subtilis
How it was run: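 B. subtilis 168 expressing functional GFP-tagged FtsZ is treated with compound or DMSO. Z-ring formation is imaged by fluorescence microscopy alongside matching phase-contrast images.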

[10] = Solubility in aqueous medium; assay type: physicochemical; conditions: precipitation in aqueous medium at >80 μM

Row | Structure (SMILES) | MIC S. aureus [1] [µg/mL] | MIC S. aureus, number in parentheses calculated in μM [1] [µM] | MIC [2] [µg/mL] | MIC (S. aureus ATCC 29247) [µg/mL] | MIC (S. aureus ATCC 43300) [µg/mL] | MIC (USA300 #417) [µg/mL] | MIC (USA300 #757) [µg/mL] | MIC (USA300 #1799) [µg/mL] | MIC (USA300 #2690) [µg/mL] | toxicity to G. mellonella larvae (survival) (G. mellonella larvae) | survival time of infected larvae ([3]; 50 mg/kg) [h] | survival rate of infected larvae ([3]; 100 mg/kg, 48 h) [%] | binding to FtsZ protein by STD NMR (S. aureus FtsZ [4]) | inhibition of FtsZ polymerization (S. aureus FtsZ [5]) | inhibition at 50 µM (S. aureus FtsZ [6]) [%] | inhibition at 75 µM (S. aureus FtsZ [6]) [%] | MIC (B. subtilis 168 [7]) [µM] | average cell length (B. subtilis 168 [8]) [μm] | Z-ring localization [9] | compound solubility [10]
1 | CCC(CC)c1cc(CCN2CCCN(Cc3ccc(C(F)(F)F)cc3)CC2)nc(-c2ccncc2)n1 [14av_amine16, 1-(2-(6-(Pentan-3-yl)-2-(pyridin-4-yl)pyrimidin-4-yl)ethyl)-4-(4-(trifluoromethyl)benzyl)-1,4-diazepane] | 4 (≈ 7.82 µM) | 8 (≈ 4.09 µg/mL) | > 64 | 4 (≈ 7.82 µM) | 6 (≈ 11.7 µM) | 6 (≈ 11.7 µM) | 6 (≈ 11.7 µM) | 6 (≈ 11.7 µM) | 6 (≈ 11.7 µM) | did not kill the G. mellonella larvae | 36 | 20 | binds to FtsZ protein | complete inhibition | ~20 | ~25 | 12 (≈ 6.14 µg/mL) | > 20 | obvious mislocalization of the Z-ring | poor compound solubility
2 | COc1cccc(OC)c1C(=O)N[C@@H]1C(=O)N2[C@@H]1SC(C)(C)[C@@H]2C(=O)O [methicillin, reference compound] | – | – | – | – | > 64 | > 64 | 64 (≈ 168 µM) | 64 (≈ 168 µM) | – | – | – | – | – | – | – | – | – | – | – | –

From PMC6044853 (ACS Omega, 2017)
